# Assay results taken from ChEMBL document CHEMBL1145012, “New benzo[h][1,6]naphthyridine and azepino[3,2-c]quinoline derivatives as selective antagonists of 5-HT4 receptors: binding profile and pharmacological characterization” (J Med Chem, 2003).
# How the values were obtained:
# [1] = target: 5-hydroxytryptamine receptor 4 (Cavia porcellus) (UniProt O70528); test: Ability to displace [3H]GR-113808 from 5-hydroxytryptamine 4 receptor at concentration of 10e-6 M in guinea pig
# Outline: (§1)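 Guinea pig striatal membranes (males, 220–224 g) in 50 mM HEPES pH 7.4, incubated in duplicate at 37 °C for 30 min with 0.6 nM [3H]GR 113808. Filtration on polyethylenimine-soaked GF/B filters. Nonspecific binding with 10 μM 5-HT. Screened as percent inhibition at 10⁻⁶ and 10⁻⁸ M; Ki derived for compounds giving over 40% inhibition at 10⁻⁸ M.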
# [2] = target: 5-hydroxytryptamine receptor 4 (Cavia porcellus) (UniProt O70528); test: Ability to displace [3H]GR-113808 from 5-hydroxytryptamine 4 receptor at concentration of 10e-8 M in guinea pig; outline: as §1
# [3] = target: 5-hydroxytryptamine receptor 4 (Cavia porcellus, UniProt O70528); test: Ability to displace [3H]GR-113808 from 5-hydroxytryptamine 4 receptor; outline: as §1
# 5-hydroxytryptamine receptor 4 (Cavia porcellus, UniProt O70528), sequence (O70528 whole entry): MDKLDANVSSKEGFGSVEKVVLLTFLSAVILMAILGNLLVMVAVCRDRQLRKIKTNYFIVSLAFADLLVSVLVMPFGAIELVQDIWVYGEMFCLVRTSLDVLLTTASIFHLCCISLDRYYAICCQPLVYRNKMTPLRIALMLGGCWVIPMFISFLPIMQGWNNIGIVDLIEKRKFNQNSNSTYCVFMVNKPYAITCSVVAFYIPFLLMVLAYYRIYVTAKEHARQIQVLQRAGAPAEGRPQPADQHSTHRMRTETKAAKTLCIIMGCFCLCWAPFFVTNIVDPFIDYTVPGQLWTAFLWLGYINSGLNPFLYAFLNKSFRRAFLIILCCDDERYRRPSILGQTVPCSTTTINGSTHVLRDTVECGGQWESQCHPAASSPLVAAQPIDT
# Mus musculus [4] = test: Antinociceptive activity in the mouse writhing test after intraperitoneal dose of 0.01 mg/kg; assay type: functional
# Outline: (§2)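 Male OF1 mice (20–24 g), groups of eight. Compounds in saline given ip (10 mL/kg) 15 min before ip 0.6% aqueous acetic acid (10 mL/kg). Stretches per animal counted over 10 min, starting 10 min after acid. Stretch defined as back arching, pelvic rotation and hind limb extension. Data are mean ± SEM; ANOVA then Fisher PLSD.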
# Mus musculus [5] = test: Antinociceptive activity in the mouse writhing test after intraperitoneal dose of 0.1 mg/kg; assay type: functional; outline: as §2
# Mus musculus [6] = test: Antinociceptive activity in the mouse writhing test after intraperitoneal dose of 1 mg/kg; assay type: functional; outline: as §2
# Mus musculus [7] = test: Antinociceptive activity in the mouse writhing test before administration of the compound; assay type: functional; outline: as §2
# Mus musculus [8] = test: Compound was tested at subtoxic dose of 25 mg/kg in mice; Symptoms are hyperactivity, irritability, stereotypy.; assay type: ADME, organism-based; parameters: dose 25 mg/kg; conditions: in vivo
# [9] = target: 5-hydroxytryptamine receptor 1A (Mus musculus, UniProt Q64264); test: Ability to displace [3H]8-OH-DPAT from 5-hydroxytryptamine 1A receptor
# 5-hydroxytryptamine receptor 1A, sequence (Q64264 whole entry): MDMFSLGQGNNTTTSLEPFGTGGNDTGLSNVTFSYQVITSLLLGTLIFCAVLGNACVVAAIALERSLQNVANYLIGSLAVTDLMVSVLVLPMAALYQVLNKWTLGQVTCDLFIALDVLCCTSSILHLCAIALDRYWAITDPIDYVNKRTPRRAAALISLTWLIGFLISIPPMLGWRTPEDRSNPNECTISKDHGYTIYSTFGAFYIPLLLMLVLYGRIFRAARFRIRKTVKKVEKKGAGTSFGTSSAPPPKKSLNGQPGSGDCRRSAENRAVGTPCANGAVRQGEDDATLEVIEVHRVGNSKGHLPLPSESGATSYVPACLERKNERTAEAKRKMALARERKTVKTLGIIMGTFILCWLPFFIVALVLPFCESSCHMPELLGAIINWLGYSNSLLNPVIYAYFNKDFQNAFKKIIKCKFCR
# [10] = target: 5-hydroxytryptamine receptor 2A (Homo sapiens, UniProt P28223); test: Ability to displace [3H]-ketanserin from 5-hydroxytryptamine 2A receptor
# [11] = target: 5-hydroxytryptamine receptor 2B (Homo sapiens, UniProt P41595); test: Ability to displace [3H]5-HT from 5-hydroxytryptamine 2B receptor
# [12] = target: 5-hydroxytryptamine receptor 4 (Mus musculus, UniProt P97288); test: Ability to displace [3H]GR-113808 from mouse 5-hydroxytryptamine 4 receptor in COS7 cells; assay type: cell-based, COS-7
# [13] = target: 5-hydroxytryptamine receptor 7 (Homo sapiens) (UniProt P34969); test: Ability to displace [125I]LSD […] from 5-hydroxytryptamine 7 receptor at concentration of 10e-6 M
# 5-hydroxytryptamine receptor 7 (Homo sapiens), sequence (P34969 whole entry): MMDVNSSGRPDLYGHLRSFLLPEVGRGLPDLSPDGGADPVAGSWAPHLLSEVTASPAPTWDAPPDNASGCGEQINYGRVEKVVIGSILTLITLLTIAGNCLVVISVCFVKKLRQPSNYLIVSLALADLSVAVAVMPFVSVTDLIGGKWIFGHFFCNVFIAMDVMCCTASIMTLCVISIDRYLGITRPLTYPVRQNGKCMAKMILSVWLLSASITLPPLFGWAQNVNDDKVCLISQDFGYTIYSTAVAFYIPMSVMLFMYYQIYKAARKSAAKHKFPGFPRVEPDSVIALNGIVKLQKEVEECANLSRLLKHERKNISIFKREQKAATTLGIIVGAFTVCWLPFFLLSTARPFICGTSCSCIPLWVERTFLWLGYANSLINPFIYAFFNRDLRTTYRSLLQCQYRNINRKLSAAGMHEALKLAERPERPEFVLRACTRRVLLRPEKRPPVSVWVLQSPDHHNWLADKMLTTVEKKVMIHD
# [14] = target: 5-hydroxytryptamine receptor 7 (Homo sapiens) (UniProt P34969); test: Ability to displace [125I]LSD […] from 5-hydroxytryptamine 7 receptor at concentration of 10e-8 M
# [15] = target: 5-hydroxytryptamine receptor 2C (Homo sapiens, UniProt P28335); test: Ability to displace [3H]mesulergine from 5-hydroxytryptamine 2C receptor
# [16] = target: 5-hydroxytryptamine receptor 6 (Homo sapiens) (UniProt P50406); test: Ability to displace [125I]LSD […] from 5-hydroxytryptamine 6 receptor at concentration of 10e-6 M
# 5-hydroxytryptamine receptor 6 (Homo sapiens), sequence (P50406 whole entry): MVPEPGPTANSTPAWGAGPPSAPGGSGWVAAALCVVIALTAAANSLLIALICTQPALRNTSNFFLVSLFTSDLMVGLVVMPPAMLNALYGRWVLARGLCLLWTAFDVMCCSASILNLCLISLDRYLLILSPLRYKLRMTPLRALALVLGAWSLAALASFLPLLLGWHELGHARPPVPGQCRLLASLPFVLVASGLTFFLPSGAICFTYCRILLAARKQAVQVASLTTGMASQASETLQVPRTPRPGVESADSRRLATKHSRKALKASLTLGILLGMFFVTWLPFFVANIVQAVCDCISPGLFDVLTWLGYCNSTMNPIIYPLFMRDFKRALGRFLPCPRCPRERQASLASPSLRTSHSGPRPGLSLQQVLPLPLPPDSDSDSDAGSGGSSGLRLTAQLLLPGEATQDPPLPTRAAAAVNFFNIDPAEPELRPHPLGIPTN
# [17] = target: 5-hydroxytryptamine receptor 6 (Homo sapiens) (UniProt P50406); test: Ability to displace [125I]LSD […] from 5-hydroxytryptamine 6 receptor at concentration of 10e-8 M
# [18] = Lethal dose of the compound; assay type: ADME
# Outline: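 Male OF1 mice (20–24 g), in groups of four, received graded ip doses (12.5, 25, 50 mg/kg) in saline (10 mL/kg).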
# [19] = target: Beta-1 adrenergic receptor (Homo sapiens) (UniProt P08588); test: Ability to displace [3H]CGP-12177 from Beta-1 adrenergic receptor at concentration of 10e-5 M
# Beta-1 adrenergic receptor (Homo sapiens), sequence (P08588 whole entry, looked up): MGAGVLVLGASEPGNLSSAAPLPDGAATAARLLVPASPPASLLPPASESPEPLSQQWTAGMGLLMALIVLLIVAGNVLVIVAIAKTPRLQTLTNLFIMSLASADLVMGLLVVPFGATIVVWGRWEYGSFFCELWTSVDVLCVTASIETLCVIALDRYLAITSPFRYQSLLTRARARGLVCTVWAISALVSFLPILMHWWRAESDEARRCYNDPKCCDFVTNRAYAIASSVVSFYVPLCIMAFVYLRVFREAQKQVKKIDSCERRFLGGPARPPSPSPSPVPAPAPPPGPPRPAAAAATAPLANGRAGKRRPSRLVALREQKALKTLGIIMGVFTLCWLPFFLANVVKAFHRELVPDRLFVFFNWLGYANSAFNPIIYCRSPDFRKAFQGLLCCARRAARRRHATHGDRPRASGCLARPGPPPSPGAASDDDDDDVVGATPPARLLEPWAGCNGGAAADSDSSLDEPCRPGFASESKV
# [20] = target: Beta-1 adrenergic receptor (Homo sapiens) (UniProt P08588); test: Ability to displace [3H]CGP-12177 from Beta-1 adrenergic receptor at concentration of 10e-7 M
# [21] = target: Beta-2 adrenergic receptor (Homo sapiens) (UniProt P07550); test: Ability to displace [3H]CGP-12177 from Beta-2 adrenergic receptor at concentration of 10e-7 M
# Beta-2 adrenergic receptor (Homo sapiens), sequence (P07550 whole entry, looked up): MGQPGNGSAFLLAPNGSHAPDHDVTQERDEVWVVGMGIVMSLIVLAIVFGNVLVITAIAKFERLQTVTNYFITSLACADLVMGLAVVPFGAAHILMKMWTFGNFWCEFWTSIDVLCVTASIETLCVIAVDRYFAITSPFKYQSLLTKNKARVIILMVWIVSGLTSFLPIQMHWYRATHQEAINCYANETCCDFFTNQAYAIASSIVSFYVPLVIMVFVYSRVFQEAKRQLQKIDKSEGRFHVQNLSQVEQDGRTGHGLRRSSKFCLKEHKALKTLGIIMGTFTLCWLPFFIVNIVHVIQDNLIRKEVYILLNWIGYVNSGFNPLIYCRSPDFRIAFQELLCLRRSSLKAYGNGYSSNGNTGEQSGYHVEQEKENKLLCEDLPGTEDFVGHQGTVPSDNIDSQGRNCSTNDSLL
# [22] = target: Beta-2 adrenergic receptor (Homo sapiens) (UniProt P07550); test: Ability to displace [3H]-CGP-12,177 from adrenergic Beta-2 adrenergic receptor at concentration of 10e-5 M
# D(1A) dopamine receptor = D(1A) dopamine receptor (Mus musculus, UniProt Q61616); test: Ability to displace [3H]SCH-23390 from Dopamine receptor D1
# D(2) dopamine receptor = D(2) dopamine receptor (Homo sapiens, UniProt P14416); test: Ability to displace [3H]YM-0915 from Dopamine receptor D2
# [23] = target: Sodium-dependent dopamine transporter (Rattus norvegicus) (UniProt P23977); test: Ability to recapture DA by displace [3H]GBR-12935 from dopamine transporter at concentration of 10e-5 M
# Sodium-dependent dopamine transporter (Rattus norvegicus), sequence (P23977 whole entry): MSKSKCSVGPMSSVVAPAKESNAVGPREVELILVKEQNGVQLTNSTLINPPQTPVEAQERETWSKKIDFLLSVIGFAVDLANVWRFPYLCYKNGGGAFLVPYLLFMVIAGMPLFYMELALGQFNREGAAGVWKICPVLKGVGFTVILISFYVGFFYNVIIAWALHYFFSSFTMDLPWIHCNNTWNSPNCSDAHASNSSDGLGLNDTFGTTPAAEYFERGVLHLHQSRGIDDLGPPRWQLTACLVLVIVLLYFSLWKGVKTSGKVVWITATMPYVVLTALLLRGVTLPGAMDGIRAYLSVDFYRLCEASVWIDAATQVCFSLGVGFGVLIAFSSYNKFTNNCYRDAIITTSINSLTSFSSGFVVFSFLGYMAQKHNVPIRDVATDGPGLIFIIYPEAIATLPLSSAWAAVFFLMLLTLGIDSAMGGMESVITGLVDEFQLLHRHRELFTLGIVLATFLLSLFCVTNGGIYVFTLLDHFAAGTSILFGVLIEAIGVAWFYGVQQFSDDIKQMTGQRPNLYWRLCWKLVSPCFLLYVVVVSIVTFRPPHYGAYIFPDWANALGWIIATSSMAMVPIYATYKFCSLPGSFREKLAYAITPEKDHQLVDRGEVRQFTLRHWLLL
# [24] = target: Sodium-dependent dopamine transporter (Rattus norvegicus) (UniProt P23977); test: Ability to recapture DA by displace [3H]GBR-12935 from dopamine transporter at concentration of 10e-7 M
# [25] = target: Histamine H1 receptor (Homo sapiens) (UniProt P35367); test: Ability to displace [3H]-mepyramine from histamine H1 receptor at concentration of 10e-5 M
# Histamine H1 receptor (Homo sapiens), sequence (P35367 whole entry): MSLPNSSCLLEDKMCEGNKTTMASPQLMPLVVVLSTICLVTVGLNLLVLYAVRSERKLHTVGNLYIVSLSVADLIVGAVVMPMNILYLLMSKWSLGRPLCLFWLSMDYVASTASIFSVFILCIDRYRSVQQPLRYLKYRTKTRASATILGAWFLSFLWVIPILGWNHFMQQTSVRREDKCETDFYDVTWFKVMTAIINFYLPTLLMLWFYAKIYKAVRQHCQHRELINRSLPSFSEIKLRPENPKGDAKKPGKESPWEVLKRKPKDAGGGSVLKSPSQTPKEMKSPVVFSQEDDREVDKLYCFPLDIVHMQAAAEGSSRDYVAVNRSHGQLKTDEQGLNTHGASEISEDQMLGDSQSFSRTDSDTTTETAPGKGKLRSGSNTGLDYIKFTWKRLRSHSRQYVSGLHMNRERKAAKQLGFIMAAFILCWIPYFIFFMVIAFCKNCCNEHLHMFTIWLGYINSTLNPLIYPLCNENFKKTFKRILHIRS
# [26] = target: Histamine H1 receptor (Homo sapiens) (UniProt P35367); test: Ability to displace [3H]mepyramine from histamine H1 receptor at concentration of 10e-7 M
# [27] = target: Histamine H2 receptor (Rattus norvegicus) (UniProt P25102); test: Ability to displace [3H]tiotidine from histamine-H2 receptor at concentration of 10e-5 M
# Histamine H2 receptor (Rattus norvegicus), sequence (P25102 whole entry): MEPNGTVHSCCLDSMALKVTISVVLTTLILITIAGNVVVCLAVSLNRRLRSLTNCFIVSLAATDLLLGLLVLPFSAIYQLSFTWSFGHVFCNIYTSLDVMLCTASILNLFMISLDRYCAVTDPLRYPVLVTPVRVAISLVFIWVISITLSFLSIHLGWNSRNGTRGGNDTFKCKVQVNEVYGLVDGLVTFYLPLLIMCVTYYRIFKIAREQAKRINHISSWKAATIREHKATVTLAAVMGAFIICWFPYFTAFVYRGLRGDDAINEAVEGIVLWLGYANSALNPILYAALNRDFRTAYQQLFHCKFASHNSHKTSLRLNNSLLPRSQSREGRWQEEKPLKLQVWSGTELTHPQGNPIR
# [28] = target: Histamine H2 receptor (Rattus norvegicus) (UniProt P25102); test: Ability to displace [3H]tiotidine from histamine-H2 receptor at concentration of 10e-7 M
# Mus musculus [29] = test: Compound was tested at subtoxic doses of 12.5-25-50 mg/kg in mice; Symptoms are Hypoactivity,relaxation,Passivity.; assay type: ADME, organism-based; conditions: in vivo
# Mus musculus [30] = test: Compound was tested at toxic doses of 12.5-25-50 mg/kg in mice; Convulsions.; assay type: ADME, organism-based; conditions: in vivo
# Mus musculus [31] = test: Antinociceptive activity in the mouse writhing test after intraperitoneal dose of 0.1 mg/kg; p<0.05.; assay type: functional; outline: as §2
# Mus musculus [32] = test: Antinociceptive activity in the mouse writhing test after intraperitoneal dose of 1 mg/kg; p<0.01; assay type: functional; outline: as §2
# [33] = target: Sodium-dependent serotonin transporter (Homo sapiens) (UniProt P31645); test: Ability to recapture 5-HT by displace [3H]paroxetine at serotonin transporter at concentration of 10e-7 M
# Sodium-dependent serotonin transporter (Homo sapiens), sequence (P31645 whole entry, looked up): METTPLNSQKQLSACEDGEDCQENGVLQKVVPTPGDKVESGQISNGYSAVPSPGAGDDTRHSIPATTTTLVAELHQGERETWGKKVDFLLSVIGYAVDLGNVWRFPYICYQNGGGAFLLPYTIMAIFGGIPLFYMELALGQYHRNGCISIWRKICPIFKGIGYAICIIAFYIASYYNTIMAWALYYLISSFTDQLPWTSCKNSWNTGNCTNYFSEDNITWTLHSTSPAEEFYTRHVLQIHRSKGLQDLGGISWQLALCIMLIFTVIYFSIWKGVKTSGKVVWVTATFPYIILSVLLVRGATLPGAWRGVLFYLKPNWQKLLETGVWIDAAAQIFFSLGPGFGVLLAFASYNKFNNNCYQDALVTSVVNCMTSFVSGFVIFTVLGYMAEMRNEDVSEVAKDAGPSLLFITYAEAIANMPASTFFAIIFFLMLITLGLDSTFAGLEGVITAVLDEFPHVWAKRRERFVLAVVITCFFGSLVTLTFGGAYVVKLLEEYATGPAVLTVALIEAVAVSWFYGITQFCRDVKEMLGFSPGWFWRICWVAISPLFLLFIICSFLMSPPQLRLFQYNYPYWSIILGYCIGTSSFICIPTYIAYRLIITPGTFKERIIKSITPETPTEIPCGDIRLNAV
# [34] = target: Sodium-dependent serotonin transporter (Homo sapiens) (UniProt P31645); test: Ability to recapture 5-HT by displacing [3H]paroxetine at serotonin transporter at concentration of 10e-5 M
# Vasopressin V1b receptor = Vasopressin V1b receptor (Rattus norvegicus, UniProt P48974); test: Ability to displace [3H]AVP from vasopressin V1 receptor
# Vasopressin V2 receptor = Vasopressin V2 receptor (Sus scrofa, UniProt P32307); test: Ability to displace [3H]AVP from Vasopressin V2 receptor
# [35] = Ability to recaprure NAD using [3H]nisoxetine at concentration of 10e-5 M
# [36] = Ability to recaprure NAD using [3H]-nisoxatine at concentration of 10e-7 M
# Mus musculus [37] = test: Antinociceptive activity in the mouse writhing test after intraperitoneal dose of 5 mg/kg; assay type: functional; outline: as §2
# Mus musculus [38] = test: Antinociceptive activity in the mouse writhing test after intraperitoneal dose of 30 mg/kg; assay type: functional; outline: as §2
# 5-hydroxytryptamine receptor 4 (Cavia porcellus), sequence (O70528 whole entry): as the sequence (O70528 whole entry) above
compound,measurement,setting,value
CCCCN1CCC(COc2nc3ccccc3c3c2CCCCN3)CC1,inhibition,[1],100%
same,inhibition,[2],44%
same,Ki,[3],16.3 nM
CCCN1CCC(COc2nc3ccc(Cl)cc3c3c2CCCN3)CC1,inhibition,[1],100%
same,inhibition,[2],0%
COc1[nH]c2ccc(F)cc2c1C(=O)OCC1CCN(CCNS(C)(=O)=O)CC1,Stretches,Mus musculus [4],16.5
same,Stretches,Mus musculus [5],11.5
same,Stretches,Mus musculus [6],11.2
same,Stretches,Mus musculus [7],20
COC(=O)C(c1ccccc1)C1CCCCN1 (centres undefined) [METHYLPHENIDATE],Symptoms,Mus musculus [8],"Hyperactivity, irritability, stereotypy"
C#CCN1CCC(COc2nc3ccccc3c3c2CCCN3)CC1,inhibition,[1],100%
same,inhibition,[2],15%
CCCCN1CCC(COc2nc3ccc(Cl)cc3c3c2CCCCN3)CC1,inhibition,[1],92%
same,inhibition,[2],0%
CCCN1CCC(COc2nc3ccccc3c3c2CCCN3)CC1,IC50,[9],9100 nM
same,IC50,[10],5000 nM
same,IC50,[11],200 nM
same,IC50,[12],0.56 nM
same,inhibition,[1],100%
same,inhibition,[2],70%
same,Ki,[3],2.89 nM
same,inhibition,[13],36%
same,inhibition,[14],20%
same,IC50,[15],3400 nM
same,inhibition,[16],12%
same,inhibition,[17],0%
same,LD50,[18],37.5 mg/kg
same,inhibition,[19],39%
same,inhibition,[20],0%
same,inhibition,[21],0%
same,inhibition,[22],70%
same,IC50,D(1A) dopamine receptor,> 100000 nM
same,IC50,D(2) dopamine receptor,3400 nM
same,inhibition,[23],61%
same,inhibition,[24],13%
same,inhibition,[25],91%
same,inhibition,[26],0%
same,inhibition,[27],75%
same,inhibition,[28],0%
same,Symptoms,Mus musculus [29],Active
same,Symptoms,Mus musculus [30],Active
same,Stretches,Mus musculus [4],19
same,Stretches,Mus musculus [31],13.8
same,Stretches,Mus musculus [32],12.5
same,Stretches,Mus musculus [7],24.6
same,inhibition,[33],0%
same,inhibition,[34],79%
same,IC50,Vasopressin V1b receptor,3200 nM
same,IC50,Vasopressin V2 receptor,11000 nM
same,inhibition,[35],23%
same,inhibition,[36],17%
CCCCN1CCC(COc2nc3ccccc3c3c2CCCN3)CC1,inhibition,[1],100%
same,inhibition,[2],77%
same,Ki,[3],10 nM
CCCCN1CCC(COc2nc3ccc(Cl)cc3c3c2CCCN3)CC1,inhibition,[1],100%
same,inhibition,[2],2%
CCN1CCC(COc2nc3ccccc3c3c2CCCCN3)CC1,inhibition,[1],100%
same,inhibition,[2],51%
same,Ki,[3],10.7 nM
CCCN1CCC(COc2nc3ccccc3c3c2CCCCN3)CC1,inhibition,[1],100%
same,inhibition,[2],55%
same,Ki,[3],12.7 nM
CCCN1CCC(COc2nc3ccc(Cl)cc3c3c2CCCCN3)CC1,inhibition,[1],91%
same,inhibition,[2],5%
CN1CCC(COc2nc3ccccc3c3c2CCCN3)CC1,inhibition,[1],100%
same,inhibition,[2],52%
same,Ki,[3],79.7 nM
CN1C(C(=O)Nc2ccccn2)=C(O)c2ccccc2S1(=O)=O [PIROXICAM],Stretches,Mus musculus [37],2.4
same,Stretches,Mus musculus [7],24.6
c1ccc2c3c(c(OCC4CCNCC4)nc2c1)CCCN3,inhibition,[1],96%
same,inhibition,[2],24%
CCCCCN1CCC(COc2nc3ccccc3c3c2CCCCN3)CC1,inhibition,[1],100%
same,inhibition,[2],0%
CCCN1CCC(COc2nc3cc(Cl)ccc3c3c2CCCCN3)CC1,inhibition,[1],98%
same,inhibition,[2],0%
CCCCCN1CCC(COc2nc3ccccc3c3c2CCCN3)CC1,inhibition,[1],100%
same,inhibition,[2],51%
same,Ki,[3],12.5 nM
C=CCN1CCC(COc2nc3ccccc3c3c2CCCN3)CC1,inhibition,[1],100%
same,inhibition,[2],31%
CC(=O)Oc1ccccc1C(=O)O [ASPIRIN],Stretches,Mus musculus [38],8.7
same,Stretches,Mus musculus [7],25.8
CCN1CCC(COc2nc3ccccc3c3c2CCCN3)CC1,inhibition,[1],100%
same,inhibition,[2],55%
same,Ki,[3],13.1 nM
Cn1cc(C(=O)OCC2CCN(CCNS(C)(=O)=O)CC2)c2ccccc21,Stretches,Mus musculus [4],18.2
same,Stretches,Mus musculus [5],12.8
same,Stretches,Mus musculus [6],12.3
same,Stretches,Mus musculus [7],21.8
